The text below walks through data of ChEMBL document CHEMBL4118164, “Discovery of (E)-1-amino-4-phenylbut-3-en-2-ol derivatives as novel neuraminidase inhibitors” (Bioorg Med Chem Lett, 2018).

pIC50: −log10 of the molar value.

Neuraminidase, sequence (B4URF0 whole entry): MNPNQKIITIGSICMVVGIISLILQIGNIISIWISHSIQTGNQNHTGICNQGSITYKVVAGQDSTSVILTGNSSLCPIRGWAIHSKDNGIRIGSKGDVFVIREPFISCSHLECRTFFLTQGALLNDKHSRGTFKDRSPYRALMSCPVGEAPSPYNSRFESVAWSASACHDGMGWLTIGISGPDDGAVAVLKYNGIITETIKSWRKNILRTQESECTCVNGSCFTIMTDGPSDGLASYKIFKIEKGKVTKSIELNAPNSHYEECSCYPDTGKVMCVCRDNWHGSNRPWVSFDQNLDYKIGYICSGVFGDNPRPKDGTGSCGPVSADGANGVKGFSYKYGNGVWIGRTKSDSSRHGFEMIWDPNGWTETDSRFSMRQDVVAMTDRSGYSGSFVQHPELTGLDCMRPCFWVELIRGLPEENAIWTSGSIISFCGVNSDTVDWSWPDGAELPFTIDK

This assay has as its target Neuraminidase (Influenza A virus, UniProt B4URF0). In words: Inhibition of Influenza A H1N1 virus neuraminidase activity preincubated for 2 mins followed by MUNANA substrate addition measured after 30 mins by […]. The method in brief: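 Test compounds were dissolved in DMSO as stock solutions and diluted with assay buffer to four concentrations, spaced tenfold apart. Neuraminidase inhibition was measured with a commercial neuraminidase-inhibitor screening kit using a fluorescent read-out. IC50 values are means of three or more experiments.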
For `NCC(O)c1ccccc1` (stereo unspecified), the pIC50 is 3.06.
For `NCC(O)/C=C/c1ccccc1` (stereo unspecified) [listing 1 of 2 here] the value was 3.67; for `CC(C)(C)OC(=O)/N=C(\NCC(O)/C=C/c1ccccc1)NC(=O)OC(C)(C)C` (stereo unspecified), 3.99.
In the case of `NCC(O)c1ccsc1` (stereo unspecified) it was 2.05; in that of `O=S(=O)(NCC(O)/C=C/c1ccccc1)c1ccccc1` (stereo unspecified), 5.12; in that of `COc1cccc(S(=O)(=O)NCC(O)/C=C/c2ccccc2)c1` (stereo unspecified), 5.14.
For `Cc1ccc(CN(Cc2ccc(C)cc2)CC(O)/C=C/c2ccccc2)cc1` (stereo unspecified) the value was 4.29; for `COc1ccccc1S(=O)(=O)NCC(O)/C=C/c1ccccc1` (stereo unspecified), 5.10; for `COc1ccc(S(=O)(=O)NCC(O)/C=C/c2ccccc2)cc1` (stereo unspecified), 5.19.
In turn, `COc1ccccc1C(O)CN` (stereo unspecified) gave a pIC50 of 2.28.
In the case of `OC(/C=C/c1ccccc1)CN(Cc1ccccc1)Cc1ccccc1` (stereo unspecified) it was 4.38; in that of `COC(=O)c1ccc(C(=O)NCC(/C=C/c2ccccc2)OC(=O)c2ccc(C(=O)OC)cc2)cc1` (stereo unspecified), 4.39; in that of `COc1cccc(C(O)CN)c1` (stereo unspecified), 2.21.
In the case of `O=S(=O)(NCC(O)/C=C/c1ccccc1)c1ccc(OCc2ccccc2)cc1` (stereo unspecified) it was 4.95; in that of `N#Cc1ccc(CN(Cc2ccc(C#N)cc2)CC(O)/C=C/c2ccccc2)cc1` (stereo unspecified), 4.30.
The compound `COC(=O)c1ccc(S(=O)(=O)NCC(O)/C=C/c2ccccc2)cc1` (stereo unspecified) had a pIC50 of 4.88.
In turn, `NCC(O)/C=C/c1ccccc1` (stereo unspecified) [listing 2 of 2 here] had a pIC50 of 3.68.
For `N#Cc1ccc(S(=O)(=O)NCC(O)/C=C/c2ccccc2)cc1` (stereo unspecified) the value was 4.94.
With `O=S(=O)(NCC(O)/C=C/c1ccccc1)c1ccc(Br)cc1` (stereo unspecified), the pIC50 is 5.03.
For `Cc1ccc(C(=O)NCC(/C=C/c2ccccc2)OC(=O)c2ccc(C)cc2)cc1` (stereo unspecified) the value was 4.21.
In the case of `Cc1ccc(S(=O)(=O)NCC(O)/C=C/c2ccccc2)cc1` (stereo unspecified) it was 5.12; in that of `N#Cc1ccc(C(=O)NCC(/C=C/c2ccccc2)OC(=O)c2ccc(C#N)cc2)cc1` (stereo unspecified), 4.48; in that of `CC(C)(C)OC(=O)NCC(O)/C=C/c1ccccc1` (stereo unspecified), 3.97.
In the case of `O=S(=O)(NCC(O)/C=C/c1ccccc1)c1ccc(F)cc1` (stereo unspecified) it was 5.10; in that of `O=S(=O)(NCC(O)/C=C/c1ccccc1)c1ccc(Cl)cc1` (stereo unspecified), 5.04.
Consider `OC(/C=C/c1ccccc1)CN(Cc1ccc(C(F)(F)F)cc1)Cc1ccc(C(F)(F)F)cc1` (stereo unspecified), for which the pIC50 was 4.48.
